Source: ChEMBL document CHEMBL1156745, “Exploration of O-spiroketal C-arylglucosides as novel and selective renal sodium-dependent glucose co-transporter 2 (SGLT2) inhibitors” (Bioorg Med Chem Lett, 2009)

How the values were obtained:
[1] = molecular target: T1, Sodium/glucose cotransporter 1 (Homo sapiens, UniProt P13866); experiment: Inhibition of human SGLT1 transfected in COS-7 cells assessed as AMG uptake after 2 hrs by scintillation counting; format: cell-based
T1 sequence (P13866 whole entry): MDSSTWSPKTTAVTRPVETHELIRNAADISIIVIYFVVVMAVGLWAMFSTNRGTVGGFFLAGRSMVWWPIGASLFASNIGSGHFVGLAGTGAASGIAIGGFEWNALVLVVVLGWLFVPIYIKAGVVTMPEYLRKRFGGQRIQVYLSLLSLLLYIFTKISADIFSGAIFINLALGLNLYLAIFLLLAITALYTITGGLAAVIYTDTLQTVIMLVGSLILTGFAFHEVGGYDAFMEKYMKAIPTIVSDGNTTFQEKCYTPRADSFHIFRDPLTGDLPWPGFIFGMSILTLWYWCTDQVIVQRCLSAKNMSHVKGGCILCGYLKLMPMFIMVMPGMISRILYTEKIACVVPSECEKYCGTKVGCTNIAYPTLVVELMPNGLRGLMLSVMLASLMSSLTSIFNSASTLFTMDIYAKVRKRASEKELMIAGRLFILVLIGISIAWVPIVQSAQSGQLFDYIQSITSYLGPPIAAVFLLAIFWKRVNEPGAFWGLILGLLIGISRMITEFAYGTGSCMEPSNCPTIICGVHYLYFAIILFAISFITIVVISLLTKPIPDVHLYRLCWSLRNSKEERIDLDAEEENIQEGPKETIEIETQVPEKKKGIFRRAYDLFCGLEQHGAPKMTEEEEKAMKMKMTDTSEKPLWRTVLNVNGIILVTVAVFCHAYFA
In short: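 Transient transfection of human SGLT1 plasmid into COS-7 cells, which were cryopreserved until use. Seeded at 1 × 10⁵ cells/well in DMEM + 10% FBS, 48 h at 37 °C, 5% CO₂. Exposed to inhibitor with 40 µCi/mL [¹⁴C]AMG in Na⁺ or Na⁺-free Tris/Hepes buffer pH 7.2 for 2 h at 37 °C, shaking. Eight concentrations, triplicate. Na⁺-dependent uptake taken as Na⁺ minus Na⁺-free signal.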

[2] = molecular target: T2, Sodium/glucose cotransporter 2 (Homo sapiens, UniProt P31639); experiment: Inhibition of human SGLT2 transfected in HEK293.ETN cells assessed as AMG uptake after 1.5 hrs by scintillation counting; format: cell-based
T2 sequence (P31639 whole entry): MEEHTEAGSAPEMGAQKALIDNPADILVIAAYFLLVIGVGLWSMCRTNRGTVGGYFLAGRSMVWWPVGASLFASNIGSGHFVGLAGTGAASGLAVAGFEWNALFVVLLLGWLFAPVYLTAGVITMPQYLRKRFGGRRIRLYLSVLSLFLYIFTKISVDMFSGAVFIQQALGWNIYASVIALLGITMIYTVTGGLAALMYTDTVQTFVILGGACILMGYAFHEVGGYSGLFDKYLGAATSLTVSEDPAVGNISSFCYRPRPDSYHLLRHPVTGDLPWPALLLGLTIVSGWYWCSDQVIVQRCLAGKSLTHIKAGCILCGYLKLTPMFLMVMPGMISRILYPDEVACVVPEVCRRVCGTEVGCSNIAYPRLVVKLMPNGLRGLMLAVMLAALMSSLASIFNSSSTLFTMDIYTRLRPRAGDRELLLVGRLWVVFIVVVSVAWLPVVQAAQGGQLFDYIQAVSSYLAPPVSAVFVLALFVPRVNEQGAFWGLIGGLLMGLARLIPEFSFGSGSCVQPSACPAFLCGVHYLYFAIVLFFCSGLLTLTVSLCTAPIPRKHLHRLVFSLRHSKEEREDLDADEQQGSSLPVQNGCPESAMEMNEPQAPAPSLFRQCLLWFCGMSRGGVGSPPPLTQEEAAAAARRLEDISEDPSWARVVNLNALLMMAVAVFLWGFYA
In short: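 Full-length human SGLT2 in pEAK15, stably expressed in HEK293.ETN (puromycin-selected clones). Cells plated 1 × 10⁵/well in DMEM/10% FBS, 48 h, 37 °C. Compound plus 40 µCi/mL [¹⁴C]AMG in sodium or sodium-free Tris/Hepes buffer pH 7.2, 1.5 h at 37 °C with shaking. Washed, uptake read by scintillation counting. Eight concentrations in triplicate. Sodium-free value subtracted from sodium value.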

Mus musculus = experiment: Toxicity in CD1 mouse assessed as induction of severe diarrhea at 25 mg/kg, po after 6 hrs; format: organism-based; parameters: dose 25 mg/kg, route oral; conditions: in vivo
In short: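 CD1 mice given a single oral dose of 25 mg/kg. Watched for diarrhea at 6 h.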

Compound | IC50 [1] [nM] | IC50 [2] [nM] | Activity (Mus musculus)
OC[C@H]1O[C@]2(OCc3cc(Cl)c(Cc4ccc(OC(F)(F)F)cc4)cc32)[C@H](O)[C@@H](O)[C@@H]1O | 3100 | 0.3 | 
CCOc1ccc(Cc2cc3c(cc2Cl)CO[C@]32O[C@H](CO)[C@@H](O)[C@H](O)[C@H]2O)cc1Cl | 10500 | 68 | 
CCc1ccc(Cc2cc3c(cc2Cl)CO[C@]32O[C@H](COCC(F)(F)F)[C@@H](O)[C@H](O)[C@H]2O)cc1 | 14000 | 70 | 
CCOc1cc(F)ccc1Cc1cc2c(cc1Cl)CO[C@]21O[C@H](CO)[C@@H](O)[C@H](O)[C@H]1O | 10000 | 1000 | 
CCc1ccc(C2(c3cc4c(cc3Cl)CO[C@]43O[C@H](CO)[C@@H](O)[C@H](O)[C@H]3O)CC2)cc1 | 6000 | 1.3 | 
CCc1ccc(Cc2cc3c(cc2Cl)CO[C@]32O[C@H](CN)[C@@H](O)[C@H](O)[C@H]2O)cc1 | > 100000 | 100 | 
CCc1ccc(C(=O)c2cc3c(cc2Cl)CO[C@]32O[C@H](CO)[C@@H](O)[C@H](O)[C@H]2O)cc1 | 43000 | 22 | 
CCOc1ccc(Cc2ccc3c(c2)[C@]2(OC3)O[C@H](CO)[C@@H](O)[C@H](O)[C@H]2O)cc1 | 10000 |  | 
CCc1ccc(Cc2cc3c(cc2F)CO[C@]32O[C@H](CO)[C@@H](O)[C@H](O)[C@H]2O)cc1 | 5300 | 8.6 | 
CCc1ccc(Cc2cccc3c2CO[C@]32O[C@H](CO)[C@@H](O)[C@H](O)[C@H]2O)cc1 |  | > 1000 | 
CC(C)(C)c1ccc(Cc2cc3c(cc2Cl)CO[C@]32O[C@H](CO)[C@@H](O)[C@H](O)[C@H]2O)cc1 | 9700 | 13 | 
CCOc1ccc(Cc2cc3c(cc2Cl)CO[C@]32O[C@H](CO)[C@@H](O)[C@H](O)[C@H]2O)c(Cl)c1 | 10000 | > 1000 | 
COc1ccc(Cc2cc3c(cc2Cl)CO[C@]32O[C@H](CO)[C@@H](O)[C@H](O)[C@H]2O)c(C)c1 | 10000 | > 1000 | 

Further lines, with some results ahead:

IC50 [1] [nM] | IC50 [2] [nM] | Compound | Activity (Mus musculus)
1000 | 10 | CCc1ccc(Cc2cc3c(cc2Cl)CO[C@]32O[C@H](CN=[N+]=[N-])[C@@H](O)[C@H](O)[C@H]2O)cc1 | 
1500 | 0.8 | Cc1cccc(Cc2cc3c(cc2Cl)CO[C@]32O[C@H](CO)[C@@H](O)[C@H](O)[C@H]2O)c1F | 
1000 | 100 | Cc1cc(F)ccc1Cc1cc2c(cc1Cl)CO[C@]21O[C@H](CO)[C@@H](O)[C@H](O)[C@H]1O | 
1300 | 6.5 | CCOc1ccc(Cc2cc3c(cc2Cl)CO[C@]32O[C@H](CO)[C@@H](O)[C@H](O)[C@H]2O)cc1 | 
1000 | 10 | COc1c(C)cccc1Cc1cc2c(cc1Cl)CO[C@]21O[C@H](CO)[C@@H](O)[C@H](O)[C@H]1O | 
1600 | 7 | CCc1ccc(C(F)(F)c2cc3c(cc2Cl)CO[C@]32O[C@H](CO)[C@@H](O)[C@H](O)[C@H]2O)cc1 | 
2500 | 7.1 | CC(C)c1ccc(Cc2cc3c(cc2Cl)CO[C@]32O[C@H](CO)[C@@H](O)[C@H](O)[C@H]2O)cc1 | 
600 | 6.6 | CCc1ccc(Cc2cc3c(cc2Cl)CO[C@]32O[C@H](CO)[C@@H](O)[C@H](O)[C@H]2O)cc1 | Toxic
1000 | > 1000 | CCOc1ccc(Cc2cc3c(cc2Cl)CO[C@]32O[C@H](CO)[C@@H](O)[C@H](O)[C@H]2O)c(C)c1 | 
200 | 2.5 | COc1ccc(Cc2cc3c(cc2Cl)CO[C@]32O[C@H](CO)[C@@H](O)[C@H](O)[C@H]2O)cc1 | 
2700 | 5.8 | CCc1ccc(Cc2cc3c(cc2Cl)CO[C@]32O[C@H](COC)[C@@H](O)[C@H](O)[C@H]2O)cc1 | 
